# S100A4 inh HTS: inhibitors of human S100A4 binding to myosin IIA peptide; AID 652163; inhibition, % at 10.7 µM; P26447; S100A4/TAMRA-MyoIIA peptide fluorescence polarization; actives 0.14% (n = 360,000);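 active means mean inhibition of at least 70% across replicates, with every replicate also reaching that level; inconclusive means mean inhibition reaches 70% but some replicates fall short; inactive means mean inhibition below 70%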
# Target sequence (P26447 whole entry, looked up): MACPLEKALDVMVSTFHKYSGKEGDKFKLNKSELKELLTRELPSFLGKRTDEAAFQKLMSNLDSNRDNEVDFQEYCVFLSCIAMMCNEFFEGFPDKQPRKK
#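 Material: S100A4 monomer protein | Medium: HEPES pH 7.2 with CaCl2, KCl, NaCl, DTT, Triton | Reagent: Labelled myosin peptide probe, 5 nM | Doses: One dose per compound | Times: 5 min incubation before reading | Benchmarks: Neutral control DMSO, positive control TFP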
# rRNA inh HTS: selective bacterial rRNA inhibition in E. coli; E. coli WT GFP vs humanized-ribosome RFP mutants, fluorescence, 24 h; hits give low values; DMSO median 0, no signal -100; GFP signal change (wild-type ribosome), % (concentration not given with the values); actives 1.6% (n = 350,000);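 active means significant combined selectivity score with lowered wild-type GFP, culture density cut under 30%, mutant RFP and density less affected; inactive means any of these conditions unmet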
# Cneo AK release: Cryptococcus neoformans lysis via adenylate kinase release. C. neoformans lysis, adenylate kinase release luminescence, 4 h; normalised: neutral wells 0, clomiphene wells 100. AID 651654. actives 0.2% (n = 360,000). lysis activity, % at 15 µM;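 active means mean lysis activity across replicates of at least 80%, whatever share of replicates individually reach that level; inactive means mean lysis activity below 80%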
#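 Schedule: static 4 h at 37 °C with compound, 1 h detection; system: C. neoformans cells; benchmarks: Clomiphene as positive control; buffer or medium: fresh YPD medium; measure: luminescence rise reflecting yeast cell lysis; measured by: luminescent adenylate kinase detection reagent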
# MLL AF4-AF9 inh: blocks AF4 peptide binding to human AF9; AID 651704; inhibition, % at 10 µM; AlphaScreen, biotin-AF4 peptide binding to FLAG-AF9; actives 0.47% (n = 350,000);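 active means every replicate reaching a set inhibition limit, whatever the replicate mean, cut at about 25% in these data; inconclusive means mean inhibition reaches that limit but some replicates miss it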;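 further: 0% = plate neutral control median and 100% = total signal loss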
# PfHsp90 set2: inhibits growth of yeast expressing Plasmodium falciparum Hsp90; S. cerevisiae expressing PfHsp90, BacTiter-Glo ATP, 48 h; yeast lacking PDR1 and PDR3 efflux regulators; inhibition, % at 9.4 µM; actives 0.32% (n = 310,000);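 active means every replicate shows inhibition above about 80%, whatever the replicate mean, limit read from the data; inconclusive means mean inhibition reaches the set limit but some replicate falls short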;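 further: 0% = DMSO neutral controls and 100% = 20 µM radicicol positive controls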
# DENV2 CPE rescue: inhibitors of DENV2 cytopathic effect | DENV2-infected cells, cytopathic effect rescue, plate reader | CPE inhibition, % at 9.99 µM | actives 1.7% (n = 350,000); in the data active means CPE inhibition above about 20%, passing the limit was not always enough; inconclusive means no clear call, values can overlap the other calls; tested in BHK-21 cells;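 further: 0% = median of neutral control wells and 100% = median of positive control wells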
# The depositor's hits bear a star; u = inconclusive; x = no result given; ! = a repeat was not active. Compounds with a hit are over-represented: about 3.2% of the library has one in this group of screens.
SMILES,S100A4 inh HTS,rRNA inh HTS,Cneo AK release,MLL AF4-AF9 inh,PfHsp90 set2,DENV2 CPE rescue
CC(C)CC#Cc1ccc([C@@H]2[C@H](CO)N3CCCCN(S(=O)(=O)c4ccc(F)cc4)C[C@@H]23)cc1,1,-19*,3,4,x,-25
CC(=O)c1cccc(NC(=O)COC(=O)C2CCCN2C(=O)c2cccs2)c1 (configuration not stated),-5,-18*,2,2,x,-3
Cc1ccc(S(=O)(=O)Nc2ccc3c(c2)C(=O)N([C@H](C)CO)C[C@H](C)[C@@H](CN(C)C(=O)Nc2ccc(C(F)(F)F)cc2)OCCCC[C@H](C)O3)cc1,-3,1,2,-3,x,0
O=Nc1ccc(Cl)cn1,2,6,x,-1,x,31*
C[C@@H]1CN([C@H](C)CO)C(=O)Cc2cc(NS(=O)(=O)c3ccc(F)cc3)ccc2O[C@H]1CN(C)C(=O)Nc1ccc(C(F)(F)F)cc1,-8,0,1,0,x,2
CCN(CC(=O)Nc1ccc(NC(C)=O)cc1)C(=O)/C=C/c1cn(-c2ccccc2)nc1-c1cccs1,-3,-18*,-1,0,-15,-1
COc1ccc2c3c([nH]c2c1)[C@@H](CO)N(Cc1ccncc1)CC31CCN(C(=O)CN(C)C)CC1,-13,3,x,x,x,18
Cc1noc(C)c1NC(=O)N(C)C[C@H]1Oc2cc(C#CCC3CCCC3)ccc2S(=O)(=O)N([C@H](C)CO)C[C@H]1C,10,-5,-16,37*,x,-3
COc1ccc(NC(=O)COC(=O)c2c3c(nc4ccccc24)CCCC3)cc1,x,x,-2,x,x,x
Cc1noc(C)c1NC(=O)N(C)C[C@H]1OCCCC[C@H](C)Oc2ccc(NC(=O)NC(C)C)cc2C(=O)N([C@@H](C)CO)C[C@@H]1C,3,2,90*,-3,x,-9
CCC(=O)Nc1ccc2c(c1)C(=O)N(C)C[C@H](OC)[C@H](C)CN(Cc1cncnc1)[C@H](C)CO2,x,4,x,x,x,x
Cc1noc(C)c1S(=O)(=O)Nc1ccc2c(c1)C(=O)N([C@H](C)CO)C[C@H](C)[C@H](CN(C)C(=O)Nc1ccccc1)OCCCC[C@H](C)O2,-16,-1,-4,4,x,33*
O=C(O)Cn1nc(-c2ccccc2)cc1-c1ccccc1,-5,5,0,-2,-15,80*
CC(=O)N1c2ccc(S(=O)(=O)N3CCC(C(=O)N4CCN(c5cccc(C(F)(F)F)c5)CC4)CC3)cc2CC1C (configuration not stated),-2,-10,1,-1,-3,-4
O=C(C[C@H]1C[C@@H]2c3cc(NC(=O)NC4CCCCC4)ccc3O[C@@H]2[C@H](CO)O1)NC1CCCCC1,4,3,x,3,x,-6
CC(C)C[C@@H](C)C(=O)N(Cc1ccccc1)c1ccccc1,-4,-35*,0,-2,x,18
CC(=O)c1sc(NC(=O)c2oc3ccc(F)cc3c2C)nc1C,-4,16,-2,-1,-6,21*
C[C@@H]1CN([C@H](C)CO)C(=O)c2cccc(NC(=O)c3ccncc3)c2O[C@@H]1CN(C)S(=O)(=O)c1cccs1,-4,7,-18,-10,x,26*
COc1ccc(S(=O)(=O)Nc2ccc3c(c2)C(=O)N([C@@H](C)CO)C[C@H](C)[C@@H](CN(C)C)O3)cc1,10,7,-1,-2,x,13
C[C@@H]1CN([C@@H](C)CO)C(=O)c2cccc(NC(=O)c3cnccn3)c2O[C@H]1CN(C)Cc1ccc2c(c1)OCO2,5,-2,-7,-1,x,-11
O=C(O)C1=C[C@@H](C2CCCCC2)C[C@@H](OCc2ccc(CO)cc2)O1,0,4,14,-2,8,u
CCOc1cccc(C(=O)Nc2ccc3oc(Cc4ccc(Cl)cc4)nc3c2)c1,-5,-30*,-3,x,6,x
CCC(=O)Nc1ccc2c(c1)OC[C@H](C)N(Cc1ccccc1C(=O)O)C[C@H](C)[C@@H](OC)CN(C)C2=O,90*,1,x,-2,x,7
CCCNC(=O)C[C@@H]1CC[C@@H]2[C@H](COc3ccc(NC(=O)CCC)cc3C(=O)N2C)O1,-2,3,110*,2,x,-11
O=C(c1ccccc1)N1CC[C@H]2[C@H](CO)Nc3ccc(C#Cc4cccnc4)cc3[C@H]21,3,-5,-7,-2,x,-13
SMILES,S100A4 inh HTS,rRNA inh HTS,Cneo AK release,MLL AF4-AF9 inh,PfHsp90 set2,DENV2 CPE rescue
CCOC(=O)CSc1nc(NCc2ccco2)c2ccccc2n1,x,x,-2,x,-11,x
CCN1/C(=C/c2ccc3cc(C)ccc3[n+]2CC)Sc2ccc3sccc3c21,x,x,x,x,101*,x
C[C@H](CO)N1C[C@H](C)[C@H](CN(C)C(=O)Cc2ccccc2)OCCCC[C@H](C)Oc2ccc(NC(=O)Nc3ccc4c(c3)OCO4)cc2C1=O,-12,1,0,1,x,-4
C/C(=N\Nc1ccc(C(=O)O)cc1)c1ccc2c(c1)Nc1ccccc1S2,-7,-45*,-5,9,-13,-3
C[C@H]1CN([C@@H](C)CO)C(=O)Cc2cc(NC(=O)CCCCCC(=O)Nc3ccccc3N)ccc2O[C@H]1CN(C)C(=O)Nc1ccccc1,3,2,94*,-3,x,-5
CCOC(=O)C1=C[C@@H](c2ccccc2)N(S(=O)(=O)c2ccc(C)cc2)[C@H]1c1cccc(Cl)c1,-2,30,1,-2,x,30*
CCCc1cn(CC[C@H]2CC[C@H](NC(=O)C3CCC3)[C@H](CO)O2)nn1,1,0,-2,-2,x,-7
COc1ccc(S(=O)(=O)N2CCCCCC2)cc1NC(=O)Cc1cccc(C(F)(F)F)c1,-3,-1,-1,-3,x,111*
COc1cc(NC(=O)Cn2nc(C(F)(F)F)c(Br)c2C)cc([N+](=O)[O-])c1,4,-15*,-3,0,-2,-1
N#C/C(=C\c1ccncc1)c1nc2ccccc2o1,-6,2,0,2,x,4
Cc1c(NC(=O)CN2C(=O)c3ccc([N+](=O)[O-])cc3C2=O)c(=O)n(-c2ccccc2)n1C,6,26,x,-2,15,0
CC(=O)c1cccc(NC(=O)C2=CC(c3cccs3)=NS(=O)(=O)N2C)c1,20,-20*,2,3,28,-3
O=C(c1ccccc1)N1CC(=O)N2[C@H](CO)[C@H](c3ccc(C#CCC4CCCC4)cc3)[C@@H]2C1,-19,-4,x,2,x,21*
C[C@H]1CN([C@@H](C)CO)C(=O)c2cc(NC(=O)Nc3ccccc3)ccc2O[C@@H]1CN(C)CC1CCCCC1,3,2,1,1,x,7
Oc1cccc(C=Nc2cccc3ccccc23)c1O,-6,-32*,-1,1,1,-3

# Bioassay records: PubChem BioAssay, Broad Institute
